Laboratory results published in the M2OR odorant receptor database.

What was measured:
Conditions in all cases: stereoisomer not certain
OR10S1 (Homo sapiens) = target: T1, OR10S1 (Homo sapiens) (UniProt Q8NGN2)
T1 sequence (whole entry): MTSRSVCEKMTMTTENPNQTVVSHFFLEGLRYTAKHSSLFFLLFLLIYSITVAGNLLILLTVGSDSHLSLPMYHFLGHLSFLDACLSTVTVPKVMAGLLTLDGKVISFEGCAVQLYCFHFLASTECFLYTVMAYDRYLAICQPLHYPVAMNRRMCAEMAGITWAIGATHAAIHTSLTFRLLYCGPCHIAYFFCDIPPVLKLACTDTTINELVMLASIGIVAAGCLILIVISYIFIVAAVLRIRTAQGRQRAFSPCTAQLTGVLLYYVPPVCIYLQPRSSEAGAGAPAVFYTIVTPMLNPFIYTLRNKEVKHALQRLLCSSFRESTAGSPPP
How it was run: (§1)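 Each entry records the cell line, G-protein, co-transfected protein and tags used. Methods varied with the source, often transient luciferase assays in mammalian cell lines. A receptor–molecule pair is called responsive (active) if the original authors judged its signal statistically different from baseline and non-responsive (inactive) otherwise.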

OR10J5 (Homo sapiens) = target: T2, OR10J5 (Homo sapiens) (UniProt Q8NHC4)
T2 sequence (whole entry): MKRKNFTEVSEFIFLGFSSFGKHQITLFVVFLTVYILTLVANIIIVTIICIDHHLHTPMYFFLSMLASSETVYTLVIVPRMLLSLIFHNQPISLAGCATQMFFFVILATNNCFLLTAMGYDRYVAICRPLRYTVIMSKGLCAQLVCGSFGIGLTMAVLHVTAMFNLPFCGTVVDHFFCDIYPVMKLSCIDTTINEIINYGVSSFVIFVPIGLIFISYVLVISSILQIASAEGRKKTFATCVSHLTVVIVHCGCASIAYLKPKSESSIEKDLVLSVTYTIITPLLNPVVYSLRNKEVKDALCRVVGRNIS
How it was run: as §1

OR10H3 (Homo sapiens) = OR10H3 (Homo sapiens) (UniProt O60404)
OR10H3 (Homo sapiens), sequence (O60404 whole entry): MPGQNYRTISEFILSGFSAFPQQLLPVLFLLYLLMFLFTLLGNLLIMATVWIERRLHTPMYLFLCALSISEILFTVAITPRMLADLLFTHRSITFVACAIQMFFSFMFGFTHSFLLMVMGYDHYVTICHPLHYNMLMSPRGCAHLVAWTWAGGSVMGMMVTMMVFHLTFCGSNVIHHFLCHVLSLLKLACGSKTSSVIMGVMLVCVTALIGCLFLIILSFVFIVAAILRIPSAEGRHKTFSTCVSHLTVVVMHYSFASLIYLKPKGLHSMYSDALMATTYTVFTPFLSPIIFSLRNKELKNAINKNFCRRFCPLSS
How it was run: as §1

OR10H4 (Homo sapiens) = OR10H4 (Homo sapiens) (UniProt Q8NGA5)
OR10H4 (Homo sapiens), sequence (Q8NGA5 whole entry): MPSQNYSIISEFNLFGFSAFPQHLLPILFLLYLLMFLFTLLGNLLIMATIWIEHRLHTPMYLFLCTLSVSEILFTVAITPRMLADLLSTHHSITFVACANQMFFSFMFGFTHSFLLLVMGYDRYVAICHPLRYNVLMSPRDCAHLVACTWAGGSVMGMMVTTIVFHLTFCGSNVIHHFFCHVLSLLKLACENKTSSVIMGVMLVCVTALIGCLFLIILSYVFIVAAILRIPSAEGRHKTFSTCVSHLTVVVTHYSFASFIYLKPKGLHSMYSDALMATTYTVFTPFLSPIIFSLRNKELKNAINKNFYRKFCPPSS
How it was run: as §1

OR10H5 (Homo sapiens) = OR10H5 (Homo sapiens) (UniProt Q8NGA6)
OR10H5 (Homo sapiens), sequence (Q8NGA6 whole entry): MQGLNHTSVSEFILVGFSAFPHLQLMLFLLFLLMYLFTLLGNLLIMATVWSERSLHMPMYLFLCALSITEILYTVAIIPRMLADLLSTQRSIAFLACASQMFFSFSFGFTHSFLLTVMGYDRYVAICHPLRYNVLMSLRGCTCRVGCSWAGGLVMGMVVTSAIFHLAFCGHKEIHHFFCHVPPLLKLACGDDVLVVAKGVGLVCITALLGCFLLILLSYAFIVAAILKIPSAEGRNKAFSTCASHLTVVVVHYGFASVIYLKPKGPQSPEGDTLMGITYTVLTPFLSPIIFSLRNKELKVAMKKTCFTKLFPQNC
How it was run: as §1

OR10J3 (Homo sapiens) = OR10J3 (Homo sapiens) (UniProt Q5JRS4)
OR10J3 (Homo sapiens), sequence (Q5JRS4 whole entry): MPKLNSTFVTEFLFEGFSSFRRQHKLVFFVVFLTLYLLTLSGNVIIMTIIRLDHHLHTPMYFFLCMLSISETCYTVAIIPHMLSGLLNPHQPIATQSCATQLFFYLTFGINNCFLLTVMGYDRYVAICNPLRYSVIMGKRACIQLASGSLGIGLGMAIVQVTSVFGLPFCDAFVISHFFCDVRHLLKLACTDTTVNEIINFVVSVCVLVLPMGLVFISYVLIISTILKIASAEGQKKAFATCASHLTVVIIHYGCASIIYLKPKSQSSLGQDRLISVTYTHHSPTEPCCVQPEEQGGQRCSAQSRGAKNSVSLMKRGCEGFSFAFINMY
How it was run: as §1

OR10J4 (Homo sapiens) = OR10J4 (Homo sapiens) (UniProt P0C629)
How it was run: as §1

OR10K1 (Homo sapiens) = OR10K1 (Homo sapiens) (UniProt Q8NGX5)
OR10K1 (Homo sapiens), sequence (Q8NGX5 whole entry): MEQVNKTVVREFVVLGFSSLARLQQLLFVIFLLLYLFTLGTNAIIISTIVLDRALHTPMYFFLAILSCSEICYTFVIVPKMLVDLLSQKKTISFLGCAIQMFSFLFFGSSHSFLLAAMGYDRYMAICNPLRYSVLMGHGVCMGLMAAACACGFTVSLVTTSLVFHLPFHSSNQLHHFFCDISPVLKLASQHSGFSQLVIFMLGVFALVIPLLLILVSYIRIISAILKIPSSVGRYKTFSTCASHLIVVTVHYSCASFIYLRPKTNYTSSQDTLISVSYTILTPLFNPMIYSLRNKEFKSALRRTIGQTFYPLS
How it was run: as §1

OR10K2 (Homo sapiens) = OR10K2 (Homo sapiens) (UniProt Q6IF99)
How it was run: as §1

OR10P1 (Homo sapiens) = OR10P1 (Homo sapiens) (UniProt Q8NGE3)
OR10P1 (Homo sapiens), sequence (Q8NGE3 whole entry): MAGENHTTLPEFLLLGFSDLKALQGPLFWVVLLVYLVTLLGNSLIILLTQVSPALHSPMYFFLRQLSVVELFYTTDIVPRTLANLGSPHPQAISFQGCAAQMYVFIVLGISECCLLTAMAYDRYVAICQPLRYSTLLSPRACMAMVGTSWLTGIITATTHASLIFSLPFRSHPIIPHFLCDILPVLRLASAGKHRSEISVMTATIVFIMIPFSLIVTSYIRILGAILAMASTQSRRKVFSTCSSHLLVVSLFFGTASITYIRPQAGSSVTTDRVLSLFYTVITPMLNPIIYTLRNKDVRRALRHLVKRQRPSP
How it was run: as §1

OR10Q1 (Homo sapiens) = OR10Q1 (Homo sapiens) (UniProt Q8NGQ4)
OR10Q1 (Homo sapiens), sequence (Q8NGQ4 whole entry): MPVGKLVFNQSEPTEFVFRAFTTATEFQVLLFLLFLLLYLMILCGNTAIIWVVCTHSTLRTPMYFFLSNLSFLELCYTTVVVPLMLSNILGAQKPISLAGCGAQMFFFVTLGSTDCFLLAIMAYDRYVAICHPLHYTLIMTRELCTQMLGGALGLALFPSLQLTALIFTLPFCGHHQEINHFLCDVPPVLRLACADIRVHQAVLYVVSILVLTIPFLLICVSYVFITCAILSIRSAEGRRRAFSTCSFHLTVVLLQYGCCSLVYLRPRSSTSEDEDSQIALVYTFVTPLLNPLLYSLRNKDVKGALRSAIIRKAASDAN
How it was run: as §1

OR10R2 (Homo sapiens) = OR10R2 (Homo sapiens) (UniProt Q8NGX6)
OR10R2 (Homo sapiens), sequence (Q8NGX6 whole entry): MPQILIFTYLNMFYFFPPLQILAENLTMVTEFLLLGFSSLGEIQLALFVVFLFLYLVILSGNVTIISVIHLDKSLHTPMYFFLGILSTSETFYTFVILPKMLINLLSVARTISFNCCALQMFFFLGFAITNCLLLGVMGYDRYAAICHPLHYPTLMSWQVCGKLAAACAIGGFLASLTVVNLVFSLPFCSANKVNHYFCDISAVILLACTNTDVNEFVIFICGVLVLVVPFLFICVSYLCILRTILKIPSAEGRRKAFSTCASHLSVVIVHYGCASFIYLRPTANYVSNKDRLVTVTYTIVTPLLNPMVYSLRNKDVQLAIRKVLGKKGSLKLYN
How it was run: as §1

OR10T2 (Homo sapiens) = OR10T2 (Homo sapiens) (UniProt Q8NGX3)
OR10T2 (Homo sapiens), sequence (Q8NGX3 whole entry): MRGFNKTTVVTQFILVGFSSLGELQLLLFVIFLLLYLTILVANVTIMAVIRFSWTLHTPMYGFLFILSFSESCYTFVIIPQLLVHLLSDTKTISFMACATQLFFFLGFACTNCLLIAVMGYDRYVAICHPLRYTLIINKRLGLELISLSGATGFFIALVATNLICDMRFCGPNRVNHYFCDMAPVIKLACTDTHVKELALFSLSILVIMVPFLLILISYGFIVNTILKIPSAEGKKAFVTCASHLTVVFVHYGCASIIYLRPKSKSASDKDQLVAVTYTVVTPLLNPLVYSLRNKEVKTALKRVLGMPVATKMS
How it was run: as §1

OR10V1 (Homo sapiens) = OR10V1 (Homo sapiens) (UniProt Q8NGI7)
OR10V1 (Homo sapiens), sequence (Q8NGI7 whole entry): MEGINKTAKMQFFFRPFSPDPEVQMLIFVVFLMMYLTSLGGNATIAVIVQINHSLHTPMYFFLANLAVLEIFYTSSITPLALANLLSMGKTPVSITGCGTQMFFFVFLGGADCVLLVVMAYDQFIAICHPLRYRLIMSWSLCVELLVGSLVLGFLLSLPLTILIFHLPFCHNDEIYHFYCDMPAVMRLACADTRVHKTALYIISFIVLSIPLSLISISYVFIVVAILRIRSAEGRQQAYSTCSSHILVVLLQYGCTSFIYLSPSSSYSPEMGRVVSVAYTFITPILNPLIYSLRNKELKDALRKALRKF
How it was run: as §1

OR10W1 (Homo sapiens) = OR10W1 (Homo sapiens) (UniProt Q8NGF6)
OR10W1 (Homo sapiens), sequence (Q8NGF6 whole entry): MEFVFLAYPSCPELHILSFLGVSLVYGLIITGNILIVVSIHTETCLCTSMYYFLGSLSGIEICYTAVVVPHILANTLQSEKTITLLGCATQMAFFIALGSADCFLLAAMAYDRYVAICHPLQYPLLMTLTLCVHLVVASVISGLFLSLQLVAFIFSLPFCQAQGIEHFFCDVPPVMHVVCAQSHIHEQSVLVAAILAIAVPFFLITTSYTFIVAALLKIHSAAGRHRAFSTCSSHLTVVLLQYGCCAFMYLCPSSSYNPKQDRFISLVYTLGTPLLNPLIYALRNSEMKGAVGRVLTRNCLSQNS
How it was run: as §1

OR10X1 (Homo sapiens) = OR10X1 (Homo sapiens) (UniProt Q8NGY0)
OR10X1 (Homo sapiens), sequence (Q8NGY0 whole entry): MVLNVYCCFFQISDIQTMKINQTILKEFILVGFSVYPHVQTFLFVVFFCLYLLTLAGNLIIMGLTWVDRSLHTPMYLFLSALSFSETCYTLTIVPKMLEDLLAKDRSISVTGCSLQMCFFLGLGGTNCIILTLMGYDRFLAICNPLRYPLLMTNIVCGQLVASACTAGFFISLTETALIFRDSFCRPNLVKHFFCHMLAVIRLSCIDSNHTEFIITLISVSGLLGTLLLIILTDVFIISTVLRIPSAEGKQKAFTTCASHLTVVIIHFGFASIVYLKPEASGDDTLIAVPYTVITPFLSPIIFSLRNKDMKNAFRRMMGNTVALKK
How it was run: as §1

OR10Z1 (Homo sapiens) = OR10Z1 (Homo sapiens) (UniProt Q8NGY1)
OR10Z1 (Homo sapiens), sequence (Q8NGY1 whole entry): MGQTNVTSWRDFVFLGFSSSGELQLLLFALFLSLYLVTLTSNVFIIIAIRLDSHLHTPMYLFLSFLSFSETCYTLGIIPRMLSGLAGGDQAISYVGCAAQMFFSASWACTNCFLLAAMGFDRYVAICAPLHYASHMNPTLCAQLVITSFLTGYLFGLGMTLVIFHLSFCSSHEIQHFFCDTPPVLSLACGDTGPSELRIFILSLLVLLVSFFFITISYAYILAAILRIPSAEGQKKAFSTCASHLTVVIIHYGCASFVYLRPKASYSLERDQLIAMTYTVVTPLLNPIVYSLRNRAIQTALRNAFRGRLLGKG
How it was run: as §1

OR11A1 (Homo sapiens) = OR11A1 (Homo sapiens) (UniProt Q9GZK7)
OR11A1 (Homo sapiens), sequence (Q9GZK7 whole entry): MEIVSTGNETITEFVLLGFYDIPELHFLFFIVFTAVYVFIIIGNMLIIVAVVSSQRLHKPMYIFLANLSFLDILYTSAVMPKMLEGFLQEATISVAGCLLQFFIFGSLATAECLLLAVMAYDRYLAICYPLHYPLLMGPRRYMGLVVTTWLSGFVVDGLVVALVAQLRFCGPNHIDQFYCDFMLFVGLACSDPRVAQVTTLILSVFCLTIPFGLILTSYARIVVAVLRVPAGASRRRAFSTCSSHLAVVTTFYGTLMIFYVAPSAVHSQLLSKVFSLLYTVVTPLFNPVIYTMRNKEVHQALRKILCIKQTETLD
How it was run: as §1

OR11G2 (Homo sapiens) = OR11G2 (Homo sapiens) (UniProt Q8NGC1)
OR11G2 (Homo sapiens), sequence (Q8NGC1 whole entry): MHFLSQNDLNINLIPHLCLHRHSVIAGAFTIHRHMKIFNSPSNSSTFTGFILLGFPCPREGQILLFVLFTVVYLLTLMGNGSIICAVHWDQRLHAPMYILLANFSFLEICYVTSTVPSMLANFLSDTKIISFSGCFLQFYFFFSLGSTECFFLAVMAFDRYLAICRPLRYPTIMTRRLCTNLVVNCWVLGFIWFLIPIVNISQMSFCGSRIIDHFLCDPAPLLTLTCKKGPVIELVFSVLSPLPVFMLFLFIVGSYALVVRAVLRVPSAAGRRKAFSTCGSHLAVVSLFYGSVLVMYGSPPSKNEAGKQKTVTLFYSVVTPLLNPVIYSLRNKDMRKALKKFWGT
How it was run: as §1

OR10J1 (Homo sapiens) = OR10J1 (Homo sapiens) (UniProt P30954)
How it was run: as §1

Measured: odorant receptor agonist call

COc1ccc(C=O)cc1
inactive: OR10S1 (Homo sapiens)

CCC1CCC(=O)O1 (configuration not stated)
inactive: OR10J5 (Homo sapiens)

O=c1cc(O)c2ccccc2o1
inactive: OR10J5 (Homo sapiens)

C=CCc1ccccc1
inactive: OR10J5 (Homo sapiens)

Cc1cccc(C)c1
inactive: OR10S1 (Homo sapiens)

Cc1c([N+](=O)[O-])c(C)c([N+](=O)[O-])c(C(C)(C)C)c1[N+](=O)[O-]
inactive: OR10H3 (Homo sapiens) | OR10H4 (Homo sapiens) | OR10H5 (Homo sapiens) | OR10J3 (Homo sapiens) | OR10J4 (Homo sapiens) | OR10J5 (Homo sapiens) | OR10K1 (Homo sapiens) | OR10K2 (Homo sapiens) | OR10P1 (Homo sapiens) | OR10Q1 (Homo sapiens) | OR10R2 (Homo sapiens) | OR10S1 (Homo sapiens) | OR10T2 (Homo sapiens) | OR10V1 (Homo sapiens) | OR10W1 (Homo sapiens) | OR10X1 (Homo sapiens) | OR10Z1 (Homo sapiens) | OR11A1 (Homo sapiens) | OR11G2 (Homo sapiens)

C=CCOC(=O)Cc1ccccc1
inactive: OR10H3 (Homo sapiens) | OR10H4 (Homo sapiens) | OR10H5 (Homo sapiens) | OR10J1 (Homo sapiens) | OR10J3 (Homo sapiens) | OR10J5 (Homo sapiens) | OR10K1 (Homo sapiens) | OR10P1 (Homo sapiens) | OR10Q1 (Homo sapiens) | OR10R2 (Homo sapiens) | OR10S1 (Homo sapiens) | OR10T2 (Homo sapiens) | OR10V1 (Homo sapiens) | OR10W1 (Homo sapiens) | OR10X1 (Homo sapiens) | OR10Z1 (Homo sapiens) | OR11A1 (Homo sapiens) | OR11G2 (Homo sapiens)
